Assay results: ChEMBL document CHEMBL1147572, “Synthesis, SAR, and antitumor properties of diamino-C,N-diarylpyrimidine positional isomers: inhibitors of lysophosphatidic acid acyltransferase-beta” (Bioorg Med Chem Lett, 2004)

Assays:
[1] = target: T1, 1-acyl-sn-glycerol-3-phosphate acyltransferase beta (Homo sapiens, UniProt O15120); assay: Inhibitory activity against Lysophosphatidic acid acyltransferase-beta expressed in Sf9 insect cell membranes
T1 sequence (O15120 whole entry): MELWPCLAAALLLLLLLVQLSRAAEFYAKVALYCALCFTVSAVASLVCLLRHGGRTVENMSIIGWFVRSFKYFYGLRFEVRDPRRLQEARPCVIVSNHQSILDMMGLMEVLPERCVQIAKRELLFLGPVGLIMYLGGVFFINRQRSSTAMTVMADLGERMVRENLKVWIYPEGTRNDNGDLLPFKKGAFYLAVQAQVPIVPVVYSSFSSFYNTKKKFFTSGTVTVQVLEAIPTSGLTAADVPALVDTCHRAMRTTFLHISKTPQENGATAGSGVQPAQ
In short: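 LPAAT-β overexpressed in Sf9 insect cell membranes. Enzyme activity read colorimetrically with DTNB (5,5'-dithiobis(2-nitrobenzoic acid)).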

K562 = assay: In vitro inhibitory activity against K-562 cell line proliferation; assay type: functional, cell-based; conditions: Homo sapiens
In short: (§1)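 Cell proliferation measured with a CyQuant fluorescent DNA-dye kit, following the method of an earlier report.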

DU-145 = assay: In vitro inhibitory activity against DU 145 cell line proliferation; assay type: functional, cell-based; conditions: Homo sapiens; in short: as §1
[2] = target: T2, 1-acyl-sn-glycerol-3-phosphate acyltransferase alpha (Homo sapiens) (UniProt Q99943); assay: Inhibitory activity against lysophosphatidic acid acyltransferase-alpha at 40 uM concentration
T2 sequence (whole entry): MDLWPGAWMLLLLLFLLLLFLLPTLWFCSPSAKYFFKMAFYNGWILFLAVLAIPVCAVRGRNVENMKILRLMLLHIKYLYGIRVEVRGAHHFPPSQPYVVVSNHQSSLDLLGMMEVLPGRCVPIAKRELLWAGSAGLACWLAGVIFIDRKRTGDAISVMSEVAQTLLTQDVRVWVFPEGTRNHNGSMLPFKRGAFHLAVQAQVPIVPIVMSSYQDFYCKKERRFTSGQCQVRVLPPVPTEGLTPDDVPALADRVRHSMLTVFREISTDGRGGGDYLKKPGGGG
In short: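 LPAAT-α overexpressed in Sf9 insect cell membranes in the same way. Activity read colorimetrically with DTNB. Inhibition recorded at 40 μM.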

Mus musculus = assay: Tumor growth delay against Lewis lung tumor LL2 cell line at 100 mg/kg q1d*4 intravenously in mice; conditions: route intravenous
[3] = system: Lewis lung carcinoma cell line; assay: In vitro inhibitory activity against murine Lewis lung tumor LL2 cell line; assay type: functional, cell-based; conditions: Mus musculus

| SMILES | IC50 [1] | IC50 (K562) | IC50 (DU-145) | inhibition [2] | IC50 [3] | TGD (Mus musculus) |
| --- | --- | --- | --- | --- | --- | --- |
| CCOc1ccc(Cl)cc1-c1cc(Nc2ccc([N+](=O)[O-])cc2)nc(N)n1 |  | 180 nM | 350 nM |  |  |  |
| CCOc1ccc(Br)cc1-c1cc(Nc2ccc(CC(=O)NO)cc2)nc(N)n1 | 400 nM | > 1000 nM | > 1000 nM |  |  |  |
| COc1ccc(Cl)cc1-c1nc(N)cc(Nc2ccc(Cl)cc2)n1 | 7000 nM | 750 nM | 5000 nM |  |  |  |
| CCOc1ccc(Br)cc1-c1cc(Nc2ccc(/C(C)=N\OC)cc2)nc(N)n1 | 970 nM | > 1000 nM | > 1000 nM |  |  |  |
| COc1ccc(Cl)cc1-c1cc(Nc2ccc3c[nH]nc3c2)nc(N)n1 |  | 250 nM | 1000 nM |  |  |  |
| Cc1ccc(O)cc1-c1cc(Nc2ccc(Cl)cc2)nc(N)n1 | 8300 nM |  |  |  |  |  |
| Cc1ccc(Br)cc1-c1cc(Nc2ccc(Cl)cc2)nc(N)n1 |  | 70 nM | 100 nM |  |  |  |
| Nc1nc(Nc2ccc(Cl)cc2)cc(-c2cc(Cl)ccc2Cl)n1 |  | < 100 nM | 190 nM |  |  |  |
| CCOc1ccc(Cl)cc1-c1cc(Nc2cccc([N+](=O)[O-])c2)nc(N)n1 | 640 nM | 450 nM | > 1000 nM |  |  |  |
| COc1ccc(Cl)cc1-c1nc(N)cc(Nc2ccc3c[nH]nc3c2)n1 |  | 5500 nM | > 10000 nM |  |  |  |
| CCOc1ccc(Cl)cc1-c1cc(Nc2ccc(Cl)cc2)nc(N)n1 |  | < 12 nM | 70 nM |  |  |  |
| CCOc1ccc(Br)cc1-c1cc(Nc2ccc(C(N)=O)cc2)nc(N)n1 | 750 nM |  |  |  |  |  |
| CCOc1ccc(Br)cc1-c1cc(Nc2ccc(C(=O)O)cc2)nc(N)n1 | 2700 nM |  |  |  |  |  |
| CCOc1ccc(Br)cc1-c1cc(Nc2ccc(C(=O)NO)cc2)nc(N)n1 |  | 700 nM | > 1000 nM |  |  |  |
| COc1ccc(Cl)cc1-c1cc(N)nc(Nc2ccc(Cl)cc2)n1 | 7000 nM | 3000 nM | > 10000 nM |  |  |  |
| COc1ccc(Cl)cc1-c1cc(N)nc(Nc2ccc(Br)cc2)n1 | 2300 nM | 3000 nM | > 10000 nM |  |  |  |
| CCOc1ccc(Cl)cc1-c1cc(Nc2ccc3c[nH]nc3c2)nc(N)n1 |  | < 100 nM | 200 nM |  |  |  |
| COc1ccc(Cl)cc1-c1cc(Nc2ccc(Br)cc2)nc(N)n1 | 28 nM | 150 nM | 250 nM |  |  |  |
| COc1ccc(Cl)cc1-c1cc(N)nc(Nc2ccc3c[nH]nc3c2)n1 |  | > 10000 nM | > 10000 nM |  |  |  |
| CCOc1ccc(Br)cc1-c1cc(Nc2ccc(C(=N)N)cc2)nc(N)n1 | > 5000 nM |  |  |  |  |  |
| Cc1ccc(Cl)cc1-c1cc(Nc2ccc(C(F)(F)F)cc2)nc(N)n1 | 140 nM | 140 nM | 230 nM |  | 160 nM | 6 days |
| Cc1ccc(F)cc1-c1cc(Nc2ccc(Cl)cc2)nc(N)n1 | 150 nM | 250 nM | > 1000 nM |  |  |  |
| CCOc1ccc(Br)cc1-c1cc(Nc2ccc(C(C)=O)cc2)nc(N)n1 |  | 50 nM | 90 nM |  |  |  |

Further lines, with some results ahead:

| IC50 [1] | IC50 (K562) | IC50 (DU-145) | inhibition [2] | IC50 [3] | SMILES | TGD (Mus musculus) |
| --- | --- | --- | --- | --- | --- | --- |
| 610 nM | 200 nM | 400 nM |  |  | Cc1ccc(Cl)cc1-c1cc(Nc2cccc(Br)c2)nc(N)n1 |  |
| 22 nM | 60 nM | 120 nM |  |  | Cc1ccc(Cl)cc1-c1cc(Nc2ccc(Cl)cc2)nc(N)n1 |  |
| 210 nM | > 1000 nM | > 1000 nM |  |  | CCOc1ccc(Br)cc1-c1cc(Nc2ccc(CC(=O)O)cc2)nc(N)n1 |  |
|  | < 50 nM | 70 nM |  |  | CCOc1ccc(Cl)cc1-c1cc(Nc2ccc(CCO)cc2)nc(N)n1 |  |
| 10000 nM |  |  |  |  | Nc1nc(Nc2ccc(Cl)cc2)cc(-c2cc(Cl)ccc2O)n1 |  |
|  | 150 nM | 500 nM |  |  | COc1ccc(Cl)cc1-c1cc(Nc2ccc(Cl)cc2)nc(N)n1 |  |
| 91 nM | 200 nM | 500 nM |  |  | CCOc1ccc(Br)cc1-c1cc(Nc2ccc(B(O)O)cc2)nc(N)n1 |  |
| 120 nM | 260 nM | > 1000 nM |  |  | CCOc1ccc(Br)cc1-c1cc(Nc2ccccc2)nc(N)n1 |  |
|  | 60 nM | 130 nM |  |  | Cc1ccc(Cl)cc1-c1cc(Nc2ccc(Br)cc2)nc(N)n1 |  |
| 720 nM | 350 nM | > 1000 nM |  |  | CCOc1ccc(Br)cc1-c1cc(Nc2cccc(C#N)c2)nc(N)n1 |  |
| 16 nM | 50 nM | 80 nM | 50% |  | CCOc1ccc(Br)cc1-c1cc(Nc2ccc(Cl)cc2)nc(N)n1 |  |
|  | 150 nM | 800 nM |  |  | COc1ccc(Cl)cc1-c1nc(N)cc(Nc2ccc(Br)cc2)n1 |  |
|  | > 1000 nM | > 1000 nM |  |  | Nc1nc(Nc2ccc(Cl)cc2)cc(-c2cc(Br)ccc2O)n1 |  |
| 17 nM | 70 nM | 400 nM |  |  | CCOc1ccc(Br)cc1-c1cc(Nc2ccc(C#N)cc2)nc(N)n1 |  |
|  | > 1000 nM | > 1000 nM |  |  | CCOc1ccc(Cl)cc1-c1cc(Nc2ccc(CCCO)cc2)nc(N)n1 |  |
| 84 nM | < 50 nM | < 50 nM |  |  | CCOc1ccc(Br)cc1-c1cc(Nc2ccc(/C(C)=N\O)cc2)nc(N)n1 |  |
|  | 70 nM | 110 nM |  |  | Cc1ccc(Br)cc1-c1cc(Nc2ccc(Br)cc2)nc(N)n1 |  |
| 580 nM | > 1000 nM | > 1000 nM |  |  | CCOc1ccc(Cl)cc1-c1cc(Nc2ccc(CC(=O)O)cc2)nc(N)n1 |  |
|  | < 12 nM | 40 nM |  |  | CCOc1ccc(Cl)cc1-c1cc(Nc2ccc(CO)cc2)nc(N)n1 |  |
